# PGC1a acetyl up: raises PGC1a acetylation signal in U2OS cells; U2OS PGC1a acetylation AlphaScreen, overnight; activation, % at 15.6 µM; actives 0.21% (n = 350,000);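 active = every replicate reaching activation of at least 50%, whatever the mean replicate activation; inconclusive = replicates that disagree or another doubt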;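 note: hits raise the AlphaScreen acetylation signal above neutral controls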
#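 Incubation: overnight compound treatment, 37 °C. System: U2OS cells transduced with flag-tagged PGC1a and GCN5 acetyltransferase. Detection: AlphaScreen lysate read. Compound: single-point compound dosing.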
# G6PC hep suppr: hepatocyte G6PC expression change via PGC-1a acetylation activation. shares compounds with PGC1a acetyl up. primary mouse hepatocytes, G6PC mRNA qPCR, forskolin. G6PC suppression (normalized activity, % of positive control; higher = more suppression), % at 26 µM. 240 tested, under 10 active;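 active = dose curves showing G6PC suppression whose half-maximal dose is at most twice the top valid dose; inconclusive = flat curves with moderate negative activity, or unreliable fits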;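 note: G6PC expression relative to GAPDH housekeeping gene as delta delta Ct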
# PCK1 hep suppr: PGC-1a acetylation activator altering hepatocyte PCK1 expression | 230 tested, under 10 active | PCK1 expression decrease, unspecified at 26 µM | AID 743465 | shares compounds with PGC1a acetyl up | primary mouse hepatocytes, PCK1 mRNA qPCR, forskolin-stimulated;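 active = compounds lowering PCK1 expression whose fitted half-maximal concentration is at most twice the top tested dose; inconclusive = flat fit with moderate opposite-direction effect, or poor fit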;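 note: higher delta delta Ct means lower PCK1 expression so positive values indicate hits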
# PGC1a hep suppr: PGC-1a acetylation activators affecting PGC-1a expression in hepatocytes | shares compounds with PGC1a acetyl up | primary mouse hepatocytes, PGC-1a mRNA qPCR, forskolin; top dose 26 µM | max activity (PGC-1a expression decrease), % | 240 tested, under 10 active | AID 743467;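 active = compound lowering PGC-1a expression with fitted half-maximal concentration at most twice its top tested dose; inconclusive = flat curve with moderate opposite-direction effect, or poor fit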
# A number is an active result; . = inactive; ? = inconclusive. Only a sample is shown.
SMILES,PGC1a acetyl up,others
CC(=O)OC1CC2(O)C3CCC4CC(O)CCC4(C)C3CCC2(C)C1C1=CC(=O)OC1 (centres undefined),.,
O=C1/C(=C/c2ccccc2)C[C@@]2(O)[C@H]3Cc4ccc(O)c5c4[C@@]2(CCN3CC2CC2)C1O5 (some centres undefined),.,
CCCN(CCC)[C@@H]1CCc2cccc(O)c2C1,.,
c1ccc2c(N3CCNCC3)cccc2c1,.,
O=C1CSC2N1CCNC21CCCCC1 (centres undefined),.,
c1cc(CNCCc2ccc3c(c2)OCO3)ccn1,.,
CC1CC(C)CC(C)C(O)C(C#N)=CC=CCC(C2CCCC2C(=O)O)OC(=O)CC(O)C(C)C1 (centres undefined),.,
C[C@@H]1CN([C@@H](C)CO)C(=O)c2c(c3ccccc3n2C)-c2ccccc2CO[C@@H]1CN(C)C(=O)Oc1ccccc1,?,G6PC hep suppr=.;PCK1 hep suppr=?;PGC1a hep suppr=.
Cc1ccc(OC(=O)N(C)C[C@H]2OCc3ccccc3-c3c(n(C)c4ccccc34)C(=O)N([C@@H](C)CO)C[C@H]2C)cc1,82,G6PC hep suppr=.;PCK1 hep suppr=.;PGC1a hep suppr=.
C[C@@H]1O[C@@H](O[C@H]2C[C@@H](O)[C@]3(CO)[C@H]4[C@H](O)C[C@]5(C)[C@@H](C6=CC(=O)OC6)CC[C@]5(O)[C@@H]4CC[C@]3(O)C2)[C@H](O)[C@H](O)[C@H]1O,.,
O=[N+]([O-])c1ccc(N2CCOCC2)c2c1no[n+]2[O-],.,
Cc1ccc(N2C(=O)NC(=O)/C(=C/c3ccoc3)C2=O)cc1,.,
O=C1NC2C(=CC(O)C(O)C2O)c2cc3c(cc21)OCO3 (centres undefined),.,
C[C@H]1C[C@@H](C)C(=O)[C@@H]([C@H](O)CC2CC(=O)NC(=O)C2)C1,.,
CNC(=O)c1cccn(Cc2ccc(C(F)(F)F)cc2)c1=O,68,
CCc1ccc(N2C(=O)NC(=O)/C(=C\C=C\c3ccco3)C2=O)cc1,114,
O=C1CN=C(c2ccccc2)c2cc([N+](=O)[O-])ccc2N1,.,
COc1ccc(OC(=O)N(C)C[C@H]2OCc3ccccc3-c3c(n(C)c4ccccc34)C(=O)N([C@H](C)CO)C[C@H]2C)cc1,173,G6PC hep suppr=.;PCK1 hep suppr=.;PGC1a hep suppr=.
NC1C2CN3CCN(C2)CC1(c1ccccc1)C3 (centres undefined),.,
COc1ccc(C(c2ccc(OC)cc2)C(Cl)(Cl)Cl)cc1,93,
CCC1(CC)C(=O)C=CNC1=O,.,
C[C@H]1CCC/C=C/[C@@H]2C[C@H](O)C[C@H]2[C@@H](O)/C=C/C(=O)O1,.,
COC(=O)C1C2c3ccccc3OC1(C)N=c1s/c(=C/c3cn(C)nc3C)c(=O)n12 (centres undefined),.,
COCCCn1c(N)c(C(=O)Nc2ccccc2)c2nc3ccccc3nc21,51,
C=C1C(=O)OC2CC3(C)OC3CCC(C)=CC(OC(C)=O)C12 (centres undefined),118,
SMILES,PGC1a acetyl up,others
CC1=CC(=C2C(=O)NC(=S)NC2=O)C=C(C(F)(F)F)N1Cc1ccccc1,.,
N#Cc1ccccc1NC(=O)CN1CC=C(c2ccccc2)CC1,.,
CCOc1ccccc1N=C1SCCCN1C,.,
Cn1ncnc2c(=O)n(C)c(=O)nc1-2,.,
COc1ccc(-n2c(O)c(C=NCCCn3ccnc3)c(=O)[nH]c2=O)cc1,68,
CC1=NN(c2ccccc2)C(=O)/C1=C/c1c(O)[nH]c(=O)[nH]c1=O,.,
O=C1NC2C(=CC(O)C(O)C2O)c2cc3c(c(O)c21)OCO3 (centres undefined),.,
COc1ccc(C(c2nnnn2C2CCCCC2)N2CCC3(CC2)C(=O)NCN3c2ccccc2)cc1 (centres undefined),120,
CNCC(=O)c1ccc(O)c(O)c1,.,
CC1=CC(=O)C2=C(C)C[C@H](O)[C@@H]3[C@H](OC(=O)[C@H]3C)[C@@H]12,.,
O=c1[nH]c2ccccc2n1C1CCN(C(c2cc3ccccc3o2)c2nnnn2Cc2ccccc2)CC1 (centres undefined),.,
C=C1C(=O)O[C@@H]2C[C@@H](C)[C@H]3C=CC(=O)[C@]3(O)C[C@@H]12,79,
Cc1cccc(C)c1-n1nnnc1C(c1ccccc1OC(F)(F)F)N1CCC(n2c(=O)[nH]c3ccccc32)CC1 (centres undefined),61,G6PC hep suppr=.;PCK1 hep suppr=.;PGC1a hep suppr=.
CC(C)Oc1cccnc1N(C)C1CCN(Cc2ccccc2)CC1,.,
CCOC(=O)CNC(=O)N1Cc2ccc(Br)cc2-n2nncc2C1,.,
O=c1c2ccccc2nc(/C=C/c2ccc([N+](=O)[O-])o2)n1-c1ccc(O)cc1,144,
CCOc1ccccc1CNCCc1ccc2c(c1)OCO2,.,
CC(C)(O)/C=C/C(=O)[C@](C)(O)C1[C@H](O)C[C@@]2(C)C3CC=C4C(C[C@H](O)[C@@H](O)C4(C)C)[C@]3(C)C(=O)C[C@]12C (some centres undefined),.,
CN1C2CCC1/C(=C/c1ccccn1)C(=O)/C2=C\c1ccccn1,.,
COC(=O)[C@@H]1[C@@H](C(=O)OC)C2(c3ccccc3-c3ccccc32)N(c2ccc(Cl)cc2)N1C#N,.,
CC(=O)OCC12CC(OC(=O)CC(C)C)C(C)=CC1OC1C(O)C(OC(C)=O)C2(C)C12CO2 (centres undefined),.,
CC(=O)OC1CC(OC2C(O)CC(OC3C(O)CC(OC4CCC5(C)C(CCC6C5CCC5(C)C(C7=CC(=O)OC7)C(O)CC65O)C4)OC3C)OC2C)OC(C)C1OC1OC(CO)C(O)C(O)C1O (centres undefined),.,
CCN(CC)c1ccc(N=Cc2c(O)n(-c3ccc(OC)cc3)c(=O)[nH]c2=O)cc1,.,
C[C@]12CC[C@H]3[C@@H](CC[C@]4(O)C[C@@H](O)CC[C@]34C=O)[C@@]1(O)CC[C@@H]2C1=CC(=O)OC1,.,
C=C1C(=O)OC2CC3(C)OC3C3OC3C3=CC(OC3=O)C12 (centres undefined),85,
